In ChEMBL document CHEMBL5149991 (J Med Chem, 2021):

Columns and labels:
Histamine H3 receptor = Histamine H3 receptor (Homo sapiens, UniProt Q9Y5N1); assay: Displacement of [3H]UR-PI294 from human histamine H3 receptor stably expressed in baculovirus infected Sf9 cell membrane co-expressing G-alphai2 and G-beta1gamma2 incubated for 60 mins by scintillation counting analysis; format: cell membranes
Summary of the method: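 hH3R + Gαi2 + Gβ1γ2 expressed in Sf9 membranes. […] Mean ± SEM from N independent experiments in triplicate.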

D(2) dopamine receptor [1] = target: T1, D(2) dopamine receptor (Homo sapiens, UniProt P14416); assay: Displacement of [3H]N-methylspiperone from human D2 long receptor stably expressed in HEK293T cells co-expressing luciferase and CEK incubated for 140 mins by radioligand competition binding based assay; format: cell-based
T1 sequence (P14416 whole entry): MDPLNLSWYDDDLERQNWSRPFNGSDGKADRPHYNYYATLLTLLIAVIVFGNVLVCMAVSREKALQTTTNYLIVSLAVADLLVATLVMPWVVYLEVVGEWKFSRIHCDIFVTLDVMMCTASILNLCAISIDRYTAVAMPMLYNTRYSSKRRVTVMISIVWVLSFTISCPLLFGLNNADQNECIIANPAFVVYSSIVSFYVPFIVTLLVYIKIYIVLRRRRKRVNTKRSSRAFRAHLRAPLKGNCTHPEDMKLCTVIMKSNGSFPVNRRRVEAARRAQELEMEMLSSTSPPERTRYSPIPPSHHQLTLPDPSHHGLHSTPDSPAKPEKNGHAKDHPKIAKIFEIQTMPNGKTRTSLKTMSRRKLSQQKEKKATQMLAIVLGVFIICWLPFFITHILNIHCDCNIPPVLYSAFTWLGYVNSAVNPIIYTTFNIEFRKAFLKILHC

Histamine H2 receptor [2] = target: T2, Histamine H2 receptor (Cavia porcellus, UniProt P47747); assay: Agonist activity at guinea pig histamine H2 receptor stably transfected in HEK293T cells co-expressing NlucN-mGs/gpH2R-NlucC by mini-G protein recruitment assay; format: functional, cell-based
T2 sequence (P47747 whole entry): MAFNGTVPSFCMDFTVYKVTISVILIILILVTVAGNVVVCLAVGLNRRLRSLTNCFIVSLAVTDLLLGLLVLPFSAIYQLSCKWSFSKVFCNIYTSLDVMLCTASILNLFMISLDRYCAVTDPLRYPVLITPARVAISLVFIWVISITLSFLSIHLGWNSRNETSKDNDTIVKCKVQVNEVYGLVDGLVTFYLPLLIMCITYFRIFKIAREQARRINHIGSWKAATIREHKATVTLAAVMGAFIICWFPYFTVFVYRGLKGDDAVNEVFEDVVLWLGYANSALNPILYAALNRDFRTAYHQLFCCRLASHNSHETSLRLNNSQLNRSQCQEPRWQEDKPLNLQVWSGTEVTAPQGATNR

Histamine H2 receptor [3] = target: T2, Histamine H2 receptor; assay: Agonist activity at histamine H2 receptor in spontaneous beating guinea pig right atrium assessed as increase in heart beat; format: functional, tissue-based, Right cardiac atrium
D(2) dopamine receptor [4] = target: T1, D(2) dopamine receptor; format: functional, cell-based, HEK293T
D(4) dopamine receptor = target: T3, D(4) dopamine receptor (Homo sapiens, UniProt P21917); assay: Displacement of [3H]N-methylspiperone from human D4.4 receptor stably expressed in HEK293T cells co-expressing ElucN-betaarr2 hD4.4R-ELuc incubated for 60 mins by scintillation counting analysis; format: cell-based
T3 sequence (P21917 whole entry): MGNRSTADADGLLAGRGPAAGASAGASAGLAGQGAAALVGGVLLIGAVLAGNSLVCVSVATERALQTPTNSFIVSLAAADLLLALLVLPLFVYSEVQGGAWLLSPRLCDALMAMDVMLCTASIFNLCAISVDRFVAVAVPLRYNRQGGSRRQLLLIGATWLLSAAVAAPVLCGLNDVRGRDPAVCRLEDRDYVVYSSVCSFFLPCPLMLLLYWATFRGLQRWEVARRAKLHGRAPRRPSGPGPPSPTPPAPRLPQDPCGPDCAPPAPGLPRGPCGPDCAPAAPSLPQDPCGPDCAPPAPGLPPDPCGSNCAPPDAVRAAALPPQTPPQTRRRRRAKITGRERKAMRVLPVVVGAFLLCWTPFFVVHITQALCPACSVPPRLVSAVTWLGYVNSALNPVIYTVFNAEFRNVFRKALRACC

D(1B) dopamine receptor = D(1B) dopamine receptor (Homo sapiens, UniProt P21918); assay: Displacement of [3H]SCH23390 from human D5 receptor stably expressed in HEK293T cells co-expressing luciferase and CEK incubated for 60 mins by scintillation counting analysis; format: cell-based
D(1B) dopamine receptor, sequence (P21918 whole entry): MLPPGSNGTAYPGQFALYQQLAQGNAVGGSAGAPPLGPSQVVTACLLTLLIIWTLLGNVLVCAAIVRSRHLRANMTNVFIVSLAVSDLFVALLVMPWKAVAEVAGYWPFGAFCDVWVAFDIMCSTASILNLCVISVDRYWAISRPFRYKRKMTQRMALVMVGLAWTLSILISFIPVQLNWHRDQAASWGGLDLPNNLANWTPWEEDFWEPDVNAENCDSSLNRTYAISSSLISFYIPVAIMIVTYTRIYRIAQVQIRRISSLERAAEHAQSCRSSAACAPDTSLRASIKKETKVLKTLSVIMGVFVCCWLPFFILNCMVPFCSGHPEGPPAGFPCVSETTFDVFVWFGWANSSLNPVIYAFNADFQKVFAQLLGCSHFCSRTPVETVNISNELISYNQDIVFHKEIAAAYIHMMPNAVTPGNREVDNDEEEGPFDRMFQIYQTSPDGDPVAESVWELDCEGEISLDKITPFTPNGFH

[5] = target: T4, Muscarinic acetylcholine receptor M1 (Homo sapiens, UniProt P11229); assay: Displacement of [3H]N-methylscopolamine from human muscarinic acetylcholine M1 receptor stably expressed in CHO cells by radioligand competition binding based analysis; format: cell-based
T4 sequence (P11229 whole entry): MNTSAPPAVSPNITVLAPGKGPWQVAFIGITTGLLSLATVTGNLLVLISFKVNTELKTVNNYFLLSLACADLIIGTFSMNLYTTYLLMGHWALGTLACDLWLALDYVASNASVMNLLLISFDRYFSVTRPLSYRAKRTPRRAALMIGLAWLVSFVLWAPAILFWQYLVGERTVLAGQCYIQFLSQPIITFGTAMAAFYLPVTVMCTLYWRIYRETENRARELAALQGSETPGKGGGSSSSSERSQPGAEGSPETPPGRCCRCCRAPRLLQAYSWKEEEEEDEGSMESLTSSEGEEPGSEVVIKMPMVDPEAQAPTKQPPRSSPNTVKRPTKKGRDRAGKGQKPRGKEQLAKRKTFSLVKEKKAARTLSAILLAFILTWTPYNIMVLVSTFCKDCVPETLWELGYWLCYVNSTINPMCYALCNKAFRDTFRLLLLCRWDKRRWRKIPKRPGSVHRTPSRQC
Summary of the method: (§1)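 Whole CHO cells stably expressing hM1–hM5, competed against [3H]N-methylscopolamine. Kd/applied concentrations in nM: M1 0.17/0.2, M2 0.10/0.2, M3 0.12/0.2, M4 0.052/0.1, M5 0.20/0.3.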

[6] = target: T5, Muscarinic acetylcholine receptor M5 (Homo sapiens, UniProt P08912); assay: Displacement of [3H]N-methylscopolamine from human muscarinic acetylcholine M5 receptor stably expressed in CHO cells by radioligand competition binding based analysis; format: cell-based; summary of the method: as §1
T5 sequence (P08912 whole entry): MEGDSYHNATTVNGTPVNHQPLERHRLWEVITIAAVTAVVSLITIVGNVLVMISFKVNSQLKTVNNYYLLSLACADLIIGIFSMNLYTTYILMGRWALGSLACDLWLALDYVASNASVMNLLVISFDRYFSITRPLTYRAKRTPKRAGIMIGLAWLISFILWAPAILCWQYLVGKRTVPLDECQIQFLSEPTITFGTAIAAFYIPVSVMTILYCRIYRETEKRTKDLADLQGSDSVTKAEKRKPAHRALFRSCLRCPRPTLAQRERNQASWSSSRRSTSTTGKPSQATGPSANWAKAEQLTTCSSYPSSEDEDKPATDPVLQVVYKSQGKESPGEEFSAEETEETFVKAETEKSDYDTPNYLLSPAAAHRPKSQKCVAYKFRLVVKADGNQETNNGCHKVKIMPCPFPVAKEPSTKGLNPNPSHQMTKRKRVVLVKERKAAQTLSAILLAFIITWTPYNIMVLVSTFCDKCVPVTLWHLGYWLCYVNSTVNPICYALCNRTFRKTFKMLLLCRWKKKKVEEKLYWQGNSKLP

[7] = target: Beta-1 adrenergic receptor (Homo sapiens, UniProt P08588); assay: Displacement of [3H]CGP12177 from human beta-1 adrenergic receptor […] in HEK293T cell membrane incubated for 2 hrs by scintillation counting analysis; format: cell membranes
Beta-1 adrenergic receptor, sequence (P08588 whole entry): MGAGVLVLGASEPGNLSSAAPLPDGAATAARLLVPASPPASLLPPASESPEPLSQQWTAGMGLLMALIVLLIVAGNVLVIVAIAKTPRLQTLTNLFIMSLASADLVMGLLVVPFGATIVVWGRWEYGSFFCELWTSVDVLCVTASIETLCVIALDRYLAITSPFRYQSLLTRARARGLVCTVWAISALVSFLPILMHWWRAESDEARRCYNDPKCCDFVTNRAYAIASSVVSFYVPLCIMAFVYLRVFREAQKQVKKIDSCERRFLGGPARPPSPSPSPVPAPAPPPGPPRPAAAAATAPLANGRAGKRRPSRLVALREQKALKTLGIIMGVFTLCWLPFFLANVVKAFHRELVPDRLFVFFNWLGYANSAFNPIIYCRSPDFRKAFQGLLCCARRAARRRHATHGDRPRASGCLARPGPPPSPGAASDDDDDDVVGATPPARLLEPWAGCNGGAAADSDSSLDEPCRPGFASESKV
Summary of the method: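 Membranes of transiently transfected HEK293T cells in 25 mM HEPES, 5 mM MgCl2, 1 mM EDTA, 0.01% BSA, pH 7.4. β1 at 2 μg/well, β2 at 4 μg/well, with 0.2 nM [3H]CGP12177. Nonspecific binding with 10 μM CGP12177. IC50 converted to Ki by Cheng–Prusoff.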

Mu-type opioid receptor = Mu-type opioid receptor (Homo sapiens, UniProt P35372); assay: Displacement of [3H]diprenorphine from human mu-opioid receptor […] in HEK293T cell membrane incubated for 2 hrs by scintillation counting analysis; format: cell membranes
Mu-type opioid receptor, sequence (P35372 whole entry): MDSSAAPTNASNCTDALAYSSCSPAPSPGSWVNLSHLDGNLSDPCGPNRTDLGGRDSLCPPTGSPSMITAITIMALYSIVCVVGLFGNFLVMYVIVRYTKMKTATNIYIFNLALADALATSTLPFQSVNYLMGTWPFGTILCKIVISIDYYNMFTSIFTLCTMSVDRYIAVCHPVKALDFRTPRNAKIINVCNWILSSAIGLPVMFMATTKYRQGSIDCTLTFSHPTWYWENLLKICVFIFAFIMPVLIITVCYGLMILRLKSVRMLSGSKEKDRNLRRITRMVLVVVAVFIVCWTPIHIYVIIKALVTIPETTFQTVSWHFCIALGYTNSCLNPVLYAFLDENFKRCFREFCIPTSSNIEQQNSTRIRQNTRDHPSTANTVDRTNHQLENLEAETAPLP
Summary of the method: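 Transiently transfected HEK293T membranes in 50 mM Tris, pH 7.4. α2A: 10 μg/well, 0.5 nM [3H]RX821002, nonspecific with 10 μM RX821002. μOR: 6 μg/well, 0.3 nM [3H]diprenorphine, nonspecific with 10 μM naloxone. Ki from IC50 by Cheng–Prusoff.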

Histamine H4 receptor = Histamine H4 receptor (Homo sapiens, UniProt Q9H3N8)
Histamine H4 receptor, sequence (Q9H3N8 whole entry): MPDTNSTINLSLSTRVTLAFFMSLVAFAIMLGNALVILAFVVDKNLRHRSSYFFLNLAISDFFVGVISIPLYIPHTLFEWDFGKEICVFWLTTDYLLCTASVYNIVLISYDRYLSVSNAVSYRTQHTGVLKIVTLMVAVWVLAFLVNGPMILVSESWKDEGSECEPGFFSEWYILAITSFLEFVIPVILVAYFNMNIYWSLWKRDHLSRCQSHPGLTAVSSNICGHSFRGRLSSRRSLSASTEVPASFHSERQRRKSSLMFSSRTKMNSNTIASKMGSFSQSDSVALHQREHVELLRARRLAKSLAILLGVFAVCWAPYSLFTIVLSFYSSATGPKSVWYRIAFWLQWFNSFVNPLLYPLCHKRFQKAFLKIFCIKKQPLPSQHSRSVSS

Histamine H3 receptor, sequence (Q9Y5N1 whole entry): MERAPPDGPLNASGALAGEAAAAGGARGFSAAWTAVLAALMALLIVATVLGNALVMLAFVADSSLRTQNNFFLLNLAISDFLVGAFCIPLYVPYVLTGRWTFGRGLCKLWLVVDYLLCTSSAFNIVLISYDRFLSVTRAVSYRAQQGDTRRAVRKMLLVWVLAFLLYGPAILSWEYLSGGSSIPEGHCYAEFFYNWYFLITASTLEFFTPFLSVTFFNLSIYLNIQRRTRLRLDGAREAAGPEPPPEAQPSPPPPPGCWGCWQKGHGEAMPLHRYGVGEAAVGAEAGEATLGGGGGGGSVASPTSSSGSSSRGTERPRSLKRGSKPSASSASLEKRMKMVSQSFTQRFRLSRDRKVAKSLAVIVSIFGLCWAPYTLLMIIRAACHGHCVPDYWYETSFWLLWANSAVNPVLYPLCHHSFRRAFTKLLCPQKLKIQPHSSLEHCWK

SMILES	Ki (Histamine H3 receptor) [nM]	Ki (D(2) dopamine receptor [1]) [nM]	EC50 (Histamine H2 receptor [2]) [nM]	EC50 (Histamine H2 receptor [3]) [nM]	EC50 (D(2) dopamine receptor [4]) [nM]	Kd (D(4) dopamine receptor) [nM]	pKi (D(4) dopamine receptor)	Kd (D(1B) dopamine receptor) [nM]	pKi (D(1B) dopamine receptor)	Kd [5] [nM]	pKi [5]	Kd [6] [nM]	pKi [6]	Kd [7] [nM]	pKi [7]	Kd (Mu-type opioid receptor) [nM]	pKi (Mu-type opioid receptor)	Kd (Histamine H4 receptor) [nM]	Ki (Histamine H4 receptor) [nM]
N/C(=N\C(=O)NCc1ccccc1)NCCCc1nnc(N)s1	> 10000	6310	2.19	1.32	> 10000	0.078	6.17	0.24	4.95	0.17	< 5	0.2	> 5	0.075	< 4	0.09	5.4	16	> 10000
CCCCCNC(=O)/N=C(\N)NCCCc1sc(N)nc1C						0.078	6.96	0.24	5.4	0.17	< 5	0.2	> 5	0.075	4.66	0.09	5.99		
CCCCCNC(=O)/N=C(\N)NCCCc1nnc(N)s1.O=C(O)C(F)(F)F.O=C(O)C(F)(F)F	> 10000	9550	4.37	5.62	> 10000	0.078	5.65	0.24	4.46	0.17	< 5	0.2	> 5	0.075	< 4	0.09	5.47	16	> 10000
C[C@@H](NC(=O)/N=C(\N)NCCCc1ncn[nH]1)c1ccccc1	> 10000	> 10000	16.2	38	> 10000	0.078	5.18	0.24	4.62	0.17	< 5	0.2	< 5	0.075	4.31	0.09	4.76	16	> 10000
